This passage reports Ratio and IC50 results from ChEMBL document CHEMBL1125366, “Low molecular weight, non-peptide fibrinogen receptor antagonists” (J Med Chem, 1992).

Experiment [1] concerns the target T1, Integrin alpha-IIb/beta-3 (Homo sapiens) (UniProt P05106+P08514). The experiment is described as follows: (§1) Inhibition of fibrinogen binding to immobilized fibrinogen receptor. Format: protein-complex assay.
The nature of experiment [2]: Inhibition of platelet aggregation in human-platelet rich plasma(h-PRP) induced by adenosine 5'-diphosphate-(ADP). The class given is functional. The method, boiled down:
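Citrated human PRP with serial inhibitor dilutions; aggregation triggered by 10 μM ADP (final) and followed as rate of light transmission change in an aggregometer; plasma from at least four donors.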

The nature of experiment [3]: Inhibition of platelet aggregation in human-platelet rich plasma(h-PRP) induced by collagen. The class given is functional. The method, boiled down: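 Citrated human PRP with serial inhibitor dilutions; aggregation triggered by collagen at 2.5 μg/mL (final) and followed as rate of light transmission change in an aggregometer; plasma from at least four donors.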
Experiment [4] in a line: Inhibition of platelet aggregation in human-platelet rich plasma(h-PRP) induced by thrombin. Format: functional. The method, boiled down: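 Citrated human PRP with serial inhibitor dilutions; aggregation triggered by thrombin at 0.2 unit/mL (final) and followed as rate of light transmission change in an aggregometer; plasma from at least four donors.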
The target of experiment [5] is T1, Integrin alpha-IIb/beta-3 (Homo sapiens). The description is as §1. Format: protein-complex assay. Details: reference not given here.
Experiment [6] concerns the target Integrin alpha-V/beta-3 (Homo sapiens) (UniProt P05106+P06756). Put plainly: Inhibition of fibrinogen binding to immobilized vitronectin receptor. Details: reference not given here. Format: protein-complex assay.

Regarding `N=C(N)c1cccc(S(=O)(=O)NCCc2ccc(OCC(=O)O)cc2)c1`, the Ratio in experiment [1] was 24. The IC50 in experiment [2], in experiment [3] and in experiment [4] was over 200 µM in each case.

Consider `N=C(N)c1ccc(CC(N)C(=O)Nc2cccc(C(=O)NCCC(=O)O)c2)cc1` (centres undefined), for which the Ratio in experiment [5] is 10; in experiment [6] it was 2500. The values for the concentration for half-maximal inhibition (IC50) in experiment [2], in experiment [3] and in experiment [4] were 95 µM, 153 µM and 95 µM, respectively.
